In ChEMBL document CHEMBL1275459 (2008):
In brackets after ≈: the same amount, converted by molar mass.

What was measured:
[1] = test system: Klebsiella pneumoniae; experiment: Antimicrobial activity against ciprofloxacin-resistant Klebsiella pneumoniae isolate 95 harboring GyrA Ser83Leu, Asp78Asn, Ala171Ser and Val198Ile mutant gene by agar dilution method; assay type: functional
[2] = test system: Klebsiella pneumoniae; experiment: Antimicrobial activity against ciprofloxacin-resistant Klebsiella pneumoniae isolate 863 harboring GyrA Ser83Leu, Asp78Asn, Ala171Ser and Val198Ile mutant gene by agar dilution method; assay type: functional
[3] = test system: Klebsiella pneumoniae; experiment: Antimicrobial activity against ciprofloxacin-resistant Klebsiella pneumoniae isolate 149 harboring GyrA Ser83Leu, Asp78Asn, Ala171Ser and Val198Ile mutant gene by agar dilution method; assay type: functional
[4] = test system: Klebsiella pneumoniae; experiment: Antimicrobial activity against ciprofloxacin-resistant Klebsiella pneumoniae isolate 103 harboring GyrA Ser83Leu, Asp78Asn, Ala171Ser and Val198Ile mutant gene by agar dilution method; assay type: functional
[5] = test system: Klebsiella pneumoniae; experiment: Antimicrobial activity against ciprofloxacin-resistant Klebsiella pneumoniae isolate 663 harboring GyrA Ser83Leu, Asp78Asn, Ala171Ser and Val198Ile mutant gene by agar dilution method; assay type: functional
[6] = test system: Klebsiella pneumoniae; experiment: Antimicrobial activity against ciprofloxacin-resistant Klebsiella pneumoniae isolate 94 harboring GyrA Ser83Leu, Asp78Asn, Ala171Ser and Val198Ile mutant gene by agar dilution method; assay type: functional
[7] = test system: Klebsiella pneumoniae; experiment: Antimicrobial activity against ciprofloxacin-resistant Klebsiella pneumoniae isolate 779 harboring GyrA Ser83Leu, Asp78Asn, Ala171Ser and Val198Ile mutant gene by agar dilution method; assay type: functional
[8] = test system: Klebsiella pneumoniae; experiment: Antimicrobial activity against ciprofloxacin-resistant Klebsiella pneumoniae isolate 234 harboring GyrA Ser83Leu, Asp78Asn, Ala171Ser and Val198Ile mutant gene by agar dilution method; assay type: functional
[9] = test system: Klebsiella pneumoniae; experiment: Antimicrobial activity against ciprofloxacin-resistant Klebsiella pneumoniae isolate 3 harboring GyrA Ser83Leu, Asp78Asn, Ala171Ser and Val198Ile mutant gene by agar dilution method; assay type: functional
[10] = test system: Klebsiella pneumoniae; experiment: Antimicrobial activity against ciprofloxacin-resistant Klebsiella pneumoniae isolate 27 harboring GyrA Ser83Leu, Asp78Asn, Ala171Ser and Val198Ile mutant gene by agar dilution method; assay type: functional
[11] = test system: Klebsiella pneumoniae; experiment: Antimicrobial activity against ciprofloxacin-resistant Klebsiella pneumoniae isolate 719 harboring GyrA Ser83Leu, Asp78Asn, Ala171Ser and Val198Ile mutant gene by agar dilution method; assay type: functional
[12] = test system: Klebsiella pneumoniae; experiment: Antimicrobial activity against ciprofloxacin-resistant Klebsiella pneumoniae isolate 205 harboring GyrA Ser83Leu, Asp78Asn, Ala171Ser and Val198Ile mutant gene by agar dilution method; assay type: functional
[13] = test system: Klebsiella pneumoniae; experiment: Antimicrobial activity against ciprofloxacin-resistant Klebsiella pneumoniae isolate 769 harboring GyrA Ser83Ile and Gly177Arg mutant gene by agar dilution method; assay type: functional
[14] = test system: Klebsiella pneumoniae; experiment: Antimicrobial activity against ciprofloxacin-resistant Klebsiella pneumoniae isolate 828 harboring GyrA Ser83Ile and Gly177Arg mutant gene by agar dilution method; assay type: functional
[15] = test system: Klebsiella pneumoniae; experiment: Antimicrobial activity against ciprofloxacin-resistant Klebsiella pneumoniae isolate 827 harboring GyrA Ser83Ile mutant gene by agar dilution method; assay type: functional
[16] = test system: Klebsiella pneumoniae; experiment: Antimicrobial activity against ciprofloxacin-resistant Klebsiella pneumoniae isolate 772 harboring GyrA Ser83Ile mutant gene by agar dilution method; assay type: functional
[17] = test system: Klebsiella pneumoniae; experiment: Antimicrobial activity against ciprofloxacin-resistant Klebsiella pneumoniae isolate 721 harboring GyrA Ala171Ser, Leu187Ile and Val198Ile mutant gene by agar dilution method; assay type: functional
[18] = test system: Klebsiella pneumoniae; experiment: Antimicrobial activity against ciprofloxacin-resistant Klebsiella pneumoniae isolate 836 by agar dilution method; assay type: functional
[19] = test system: Klebsiella pneumoniae; experiment: Antimicrobial activity against ciprofloxacin-intermediate resistant Klebsiella pneumoniae isolate 753 harboring GyrA Ser83Ile mutant gene by agar dilution method; assay type: functional
[20] = test system: Klebsiella pneumoniae; experiment: Antimicrobial activity against ciprofloxacin-intermediate resistant Klebsiella pneumoniae isolate 21 by agar dilution method; assay type: functional
[21] = test system: Klebsiella pneumoniae; experiment: Antimicrobial activity against ciprofloxacin-intermediate resistant Klebsiella pneumoniae isolate 715 by agar dilution method; assay type: functional
[22] = test system: Klebsiella pneumoniae; experiment: Antimicrobial activity against ciprofloxacin-susceptible Klebsiella pneumoniae isolate 840 harboring GyrA Ala171Ser, Leu187Ile and Val198Ile mutant gene by agar dilution method; assay type: functional
[23] = test system: Klebsiella pneumoniae; experiment: Antimicrobial activity against ciprofloxacin-susceptible Klebsiella pneumoniae isolate 685 harboring GyrA Ala171Ser, Leu187Ile and Val198Ile mutant gene by agar dilution method; assay type: functional
[24] = test system: Klebsiella pneumoniae; experiment: Antimicrobial activity against ciprofloxacin-susceptible Klebsiella pneumoniae isolate 212 harboring GyrA Ala171Ser, Leu187Ile and Val198Ile mutant gene by agar dilution method; assay type: functional
[25] = test system: Klebsiella pneumoniae; experiment: Antimicrobial activity against ciprofloxacin-susceptible Klebsiella pneumoniae isolate 517 harboring GyrA Ala171Ser, Leu187Ile and Val198Ile mutant gene by agar dilution method; assay type: functional
[26] = test system: Klebsiella pneumoniae; experiment: Antimicrobial activity against ciprofloxacin-susceptible Klebsiella pneumoniae isolate 838 harboring GyrA Ser83Tyr, Ala171Ser, Leu187Ile and Val198Ile mutant gene by agar dilution method; assay type: functional
[27] = test system: Klebsiella pneumoniae; experiment: Antimicrobial activity against ciprofloxacin-susceptible Klebsiella pneumoniae isolate 49 harboring GyrA Asp87Asn, Arg154Ser and Ala171Ser mutant gene by agar dilution method; assay type: functional
[28] = test system: Klebsiella pneumoniae; experiment: Antimicrobial activity against ciprofloxacin-susceptible Klebsiella pneumoniae isolate 182 harboring GyrA Ser83Thr and Ala171Ser mutant gene by agar dilution method; assay type: functional
[29] = test system: Klebsiella pneumoniae; experiment: Antimicrobial activity against ciprofloxacin-susceptible Klebsiella pneumoniae isolate 737 harboring GyrA Ser83Leu and Val198Ile mutant gene by agar dilution method; assay type: functional
[30] = test system: Klebsiella pneumoniae; experiment: Antimicrobial activity against ciprofloxacin-susceptible Klebsiella pneumoniae isolate 724 harboring GyrA Ser83Ile mutant gene by agar dilution method; assay type: functional
[31] = test system: Klebsiella pneumoniae; experiment: Antimicrobial activity against ciprofloxacin-susceptible Klebsiella pneumoniae isolate 738 by agar dilution method; assay type: functional
Summary of the method: (§1)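 MIC read by agar dilution on Mueller-Hinton agar following CLSI (formerly NCCLS) recommendations. K. pneumoniae isolates were identified with the API 20E system and confirmed as nonduplicated by randomly amplified polymorphic DNA analysis.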

[32] = test system: Klebsiella pneumoniae; experiment: Antimicrobial activity against ciprofloxacin-susceptible Klebsiella pneumoniae isolate 577 by agar dilution method; assay type: functional; summary of the method: as §1
[33] = test system: Klebsiella pneumoniae; experiment: Antimicrobial activity against ciprofloxacin-susceptible Klebsiella pneumoniae isolate 760 by agar dilution method; assay type: functional
[34] = test system: Klebsiella pneumoniae; experiment: microbe, parasite or virus in culture; settings: isolate 16
[35] = test system: Klebsiella pneumoniae; experiment: microbe, parasite or virus in culture; settings: isolate 19
[36] = test system: Klebsiella pneumoniae; experiment: microbe, parasite or virus in culture; settings: isolate 29
[37] = test system: Klebsiella pneumoniae; experiment: microbe, parasite or virus in culture; settings: isolate 24
[38] = test system: Klebsiella pneumoniae; experiment: microbe, parasite or virus in culture; settings: isolate 3

| SMILES | MIC [1] [µg/mL] | MIC [2] [µg/mL] | MIC [3] [µg/mL] | MIC [4] [µg/mL] | MIC [5] [µg/mL] | MIC [6] [µg/mL] | MIC [7] [µg/mL] | MIC [8] [µg/mL] | MIC [9] [µg/mL] | MIC [10] [µg/mL] | MIC [11] [µg/mL] | MIC [12] [µg/mL] | MIC [13] [µg/mL] | MIC [14] [µg/mL] | MIC [15] [µg/mL] | MIC [16] [µg/mL] | MIC [17] [µg/mL] | MIC [18] [µg/mL] | MIC [19] [µg/mL] | MIC [20] [µg/mL] | further results |
| --- | --- | --- | --- | --- | --- | --- | --- | --- | --- | --- | --- | --- | --- | --- | --- | --- | --- | --- | --- | --- | --- |
| O=C(O)c1cn(C2CC2)c2cc(N3CCNCC3)c(F)cc2c1=O [CIPROFLOXACIN] | 128 (≈ 386 µM) | 128 (≈ 386 µM) | 64 (≈ 193 µM) | 64 (≈ 193 µM) | 64 (≈ 193 µM) | 32 (≈ 96.6 µM) | 32 (≈ 96.6 µM) | 16 (≈ 48.3 µM) | 16 (≈ 48.3 µM) | 8 (≈ 24.1 µM) | 8 (≈ 24.1 µM) | 4 (≈ 12.1 µM) | 32 (≈ 96.6 µM) | 32 (≈ 96.6 µM) | 32 (≈ 96.6 µM) | 32 (≈ 96.6 µM) | 8 (≈ 24.1 µM) | 4 (≈ 12.1 µM) | 2 (≈ 6.04 µM) | 2 (≈ 6.04 µM) | MIC [21]: 2 µg/mL (≈ 6.04 µM); MIC [22]: 1 µg/mL (≈ 3.02 µM); MIC [23]: 0.125 µg/mL (≈ 0.377 µM); MIC [24]: < 0.0312 µg/mL; MIC [25]: < 0.0312 µg/mL; MIC [26]: 1 µg/mL (≈ 3.02 µM); MIC [27]: 0.5 µg/mL (≈ 1.51 µM); MIC [28]: < 0.0312 µg/mL; MIC [29]: < 0.0312 µg/mL; MIC [30]: < 0.0312 µg/mL; MIC [31]: 1 µg/mL (≈ 3.02 µM); MIC [32]: 0.125 µg/mL (≈ 0.377 µM); MIC [33]: < 0.0312 µg/mL; MIC [34]: 4 µg/mL (≈ 12.1 µM); MIC [35]: 8 µg/mL (≈ 24.1 µM); MIC [36]: 16 µg/mL (≈ 48.3 µM); MIC [37]: 32 µg/mL (≈ 96.6 µM); MIC [38]: 16 µg/mL (≈ 48.3 µM) |
| CCn1cc(C(=O)O)c(=O)c2ccc(C)nc21 [NALIDIXIC ACID] | > 512 | > 512 | > 512 | > 512 | > 512 | > 512 | > 512 | > 512 | > 512 | > 512 | > 512 | > 512 | > 512 | > 512 | > 512 | > 512 | > 512 | > 512 | > 512 | 16 (≈ 68.9 µM) | MIC [21]: 16 µg/mL (≈ 68.9 µM); MIC [22]: 16 µg/mL (≈ 68.9 µM); MIC [23]: > 512 µg/mL; MIC [24]: 16 µg/mL (≈ 68.9 µM); MIC [25]: 8 µg/mL (≈ 34.4 µM); MIC [26]: 256 µg/mL (≈ 1100 µM); MIC [27]: > 512 µg/mL; MIC [28]: 4 µg/mL (≈ 17.2 µM); MIC [29]: 8 µg/mL (≈ 34.4 µM); MIC [30]: 8 µg/mL (≈ 34.4 µM); MIC [31]: 8 µg/mL (≈ 34.4 µM); MIC [32]: 4 µg/mL (≈ 17.2 µM); MIC [33]: 4 µg/mL (≈ 17.2 µM) |
